Assay outcomes deposited in PubChem by several laboratories.
Sampled rows, rich in hits. Any-hit rate of the full collection: about 12%.
L major viab = Leishmania major promastigote growth inhibition; Leishmania major promastigotes, resazurin fluorescence viability; 200,000 compounds, 9% hits; inhibition, % at 10 µM; AID 1063;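 also: promastigotes grown with compound for 44 hours at 28 °C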
Wee1 degr inh = blocks degradation of human Wee1 kinase; HeLa Luc-Wee1K328M stability, luciferase luminescence; 100% = proteasome inhibitor MG132 effect; reporter increase, % at 5 µM; 220,000 compounds, 1.2% hits; P30291;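 active = activation above the mean of all tested compounds plus 3 SD, set per screening run, cut at about 8.8% in these data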;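 also: cells exposed to compound for 20 h before luminescence read; 0% = DMSO alone and 100% = MG132 at 30 µM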
Arbovirus inh = antivirals against arbovirus infection; 200,000 compounds, 0.37% hits; arbovirus infection cell-based antiviral screen; inhibition, % at 10 µM; in the data active = inhibition above about 30%
Rad51 HR inh = Rad51 (human) homologous recombination inhibition; Q06609; hRad51 DNA strand exchange, fluorescence dequenching; inhibition, % at 10 µM; 200,000 compounds, 0.085% hits;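 active = inhibition above 40% at the single screening dose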;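 also: 0% = DMSO control wells and 100% = blanks with heterologous ssDNA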
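Test system – preformed human Rad51 ssDNA filaments · Reagent – Donor/quencher-labelled 47-bp dsDNA substrate · Incubation – 37 °C 15-min filament assembly, 30-min compound preincubation, 15-min exchange · Signal – FRET fluorescence dequenching, excitation 485 nm, emission 520 nm · Read-out – percent inhibition from fluorescence, normalised to plate control and blank means · Benchmarks – plate control and blank wells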
CHOP inhibitor = blocks CHOP induction under ER stress; CHO-K1 CHOP-promoter luciferase, tunicamycin-induced, 15-18 h; inhibition, % at 10 µM; 220,000 compounds, 3.8% hits; AID 2732;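 active = compounds that reduced the stress-induced luciferase reporter signal by more than about 70% of percent inhibition, limit read from the data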;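 also: 0% = tunicamycin plus vehicle and 100% = wells without tunicamycin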
PKD1 kinase inh = inhibitors of human PKD1 kinase | Q15139 | PKD1 kinase fluorescence polarization assay | inhibition, % (concentration not given with the values) | 200,000 compounds, 0.056% hits
Target sequence (Q15139 whole entry, looked up): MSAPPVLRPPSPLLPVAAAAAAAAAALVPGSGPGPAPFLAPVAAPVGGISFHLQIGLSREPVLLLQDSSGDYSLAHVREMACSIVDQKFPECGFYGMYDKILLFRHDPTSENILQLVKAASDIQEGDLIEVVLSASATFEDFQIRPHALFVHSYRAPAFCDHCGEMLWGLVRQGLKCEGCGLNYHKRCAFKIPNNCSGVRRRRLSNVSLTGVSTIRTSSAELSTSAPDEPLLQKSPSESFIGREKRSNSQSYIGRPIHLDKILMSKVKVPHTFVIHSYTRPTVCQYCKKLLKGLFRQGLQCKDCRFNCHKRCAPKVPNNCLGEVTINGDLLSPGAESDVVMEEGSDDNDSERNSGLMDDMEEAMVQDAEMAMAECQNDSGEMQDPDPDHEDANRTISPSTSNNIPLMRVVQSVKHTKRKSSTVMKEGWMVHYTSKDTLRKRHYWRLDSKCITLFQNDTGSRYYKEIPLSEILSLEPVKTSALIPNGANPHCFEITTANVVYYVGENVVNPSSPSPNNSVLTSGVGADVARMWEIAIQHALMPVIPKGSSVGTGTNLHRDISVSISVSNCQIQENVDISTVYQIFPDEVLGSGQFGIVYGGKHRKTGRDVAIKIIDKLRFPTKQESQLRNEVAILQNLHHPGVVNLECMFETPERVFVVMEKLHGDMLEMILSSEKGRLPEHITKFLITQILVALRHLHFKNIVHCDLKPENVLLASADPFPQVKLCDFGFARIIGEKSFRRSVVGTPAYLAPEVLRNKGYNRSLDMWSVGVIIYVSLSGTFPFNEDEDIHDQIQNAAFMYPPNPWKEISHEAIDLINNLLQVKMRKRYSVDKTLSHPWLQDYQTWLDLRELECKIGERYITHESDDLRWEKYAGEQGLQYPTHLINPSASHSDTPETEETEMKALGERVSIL
An asterisk follows results filed as active. Rule as the data show it, unless noted: active = inhibition above about 50%; inactive = the rest.

Results for COc1ccc(/C=C/C(=O)NC(=S)NCCc2ccc(OC)c(OC)c2)cc1 ?
L major viab: -4; Wee1 degr inh: -1; Arbovirus inh: 3; Rad51 HR inh: -3; CHOP inhibitor: 88*; PKD1 kinase inh: 4

How did Cc1cc(NCCCN(C)C)n2nc(-c3cccs3)cc2n1 do in these assays?
L major viab: 77*; Wee1 degr inh: 0; Arbovirus inh: -10; Rad51 HR inh: -4; CHOP inhibitor: -6; PKD1 kinase inh: -1

What do the screens show for `C=C(C)COc1ccc(-c2nc(N)ncc2-c2ccc(OC)cc2)c(O)c1`?
L major viab: 30; Wee1 degr inh: -1; Arbovirus inh: -46; Rad51 HR inh: -7; CHOP inhibitor: 103*; PKD1 kinase inh: 2

Results for CCn1c(O)c(N=NC(=S)NCC2CCCO2)c2ccccc21 (configuration not stated) ?
L major viab: 0; Wee1 degr inh: -3; Arbovirus inh: -13; Rad51 HR inh: 0; CHOP inhibitor: -11; PKD1 kinase inh: -3

Results for Cc1ccc(S(=O)(=O)C2C(=O)N(C)C3(C)CC2c2ccccc2O3)cc1C (configuration not stated) ?
L major viab: 10; Wee1 degr inh: 0; Arbovirus inh: 0; Rad51 HR inh: 4; CHOP inhibitor: 1; PKD1 kinase inh: -6

Results for NC(=O)/C(=C/c1cccnc1)NC(=O)c1ccccc1 ?
Wee1 degr inh: 0; CHOP inhibitor: 3

Results for O=C(NCc1nc2ccccc2[nH]1)C1=C[C@@H](c2ccccc2)C[C@@H](OCc2ccc(CO)cc2)O1 ?
L major viab: 85*; Wee1 degr inh: 0; Arbovirus inh: -3; Rad51 HR inh: 1; CHOP inhibitor: 26; PKD1 kinase inh: -1

What do the screens show for `O=C(Nc1cccc(S(=O)(=O)N2CCCCCC2)c1)c1cc(=O)c2ccccc2o1`?
L major viab: 21; Wee1 degr inh: 3; Arbovirus inh: -2; Rad51 HR inh: 2; CHOP inhibitor: 62; PKD1 kinase inh: -1

How did O=c1onc2cnc3ccccc3n12 do in these assays?
CHOP inhibitor: 10

What do the screens show for `COc1cccc(Oc2nc(-c3ccncc3)nc3ccccc23)c1`?
Wee1 degr inh: 0; Rad51 HR inh: 26; CHOP inhibitor: 3

What do the screens show for `CCC(C)c1ccc2oc(-c3ccc(NC(=O)Cn4cnc5c(=O)n(C)c(=O)n(C)c54)cc3)nc2c1` (configuration not stated)?
L major viab: 22; Wee1 degr inh: -2; Arbovirus inh: -13; Rad51 HR inh: -6; CHOP inhibitor: 79*; PKD1 kinase inh: -2

How did Cc1nc(C)c(C(=O)NNS(=O)(=O)c2ccc3ccccc3c2)s1 do in these assays?
L major viab: -4; Wee1 degr inh: -1; Arbovirus inh: 13; Rad51 HR inh: 8; CHOP inhibitor: 42; PKD1 kinase inh: -9

Results for CC1=Nc2ccccc2/C1=C/c1c(N)n2c(S(=O)(=O)CC(C)C)nsc2nc1=O ?
L major viab: -10; Wee1 degr inh: -1; Arbovirus inh: 6; Rad51 HR inh: 4; CHOP inhibitor: -9; PKD1 kinase inh: -5

Results for Cc1cc(C)c(C)c(S(=O)(=O)N[C@@H](C)C(=O)OCC(N)=O)c1C ?
L major viab: -6; Wee1 degr inh: 4; Arbovirus inh: 3; Rad51 HR inh: -12; CHOP inhibitor: -3; PKD1 kinase inh: 8

How did Cc1ccc2c(c1)c1c3n2CCCNC3CCC1 (configuration not stated) do in these assays?
L major viab: 8; Wee1 degr inh: 2; Arbovirus inh: -46; Rad51 HR inh: -6; CHOP inhibitor: 27; PKD1 kinase inh: -2

Results for COc1ccc(S(=O)(=O)N2CCC(c3cc(-c4cccc5ccccc45)n[nH]3)CC2)cc1 ?
L major viab: 27; Wee1 degr inh: 0; Arbovirus inh: 15; Rad51 HR inh: 3; CHOP inhibitor: 84*; PKD1 kinase inh: -5

Results for O=C(c1cccc(C(F)(F)F)c1)N(c1ccccn1)C1CCCCC1 ?
L major viab: 14; Wee1 degr inh: 0; Arbovirus inh: 3; Rad51 HR inh: -4; CHOP inhibitor: 60; PKD1 kinase inh: -2

How did COc1cc(OC)c(C2=NOC(C(=O)NCc3cccs3)C2)cc1Cl (configuration not stated) do in these assays?
L major viab: -1; Wee1 degr inh: 9.6*; Arbovirus inh: -18; Rad51 HR inh: 1; CHOP inhibitor: 1; PKD1 kinase inh: 4

Results for CCOc1ccc(N(C(=O)c2ccccc2Cl)C2=NC(C)(C)CS2)cc1 ?
L major viab: 62*; Wee1 degr inh: -3; Arbovirus inh: 2; Rad51 HR inh: 2; CHOP inhibitor: -14; PKD1 kinase inh: -1

How did CCOc1ccc(C(=O)N(CN2CCCC2=O)c2ccccc2)cc1 do in these assays?
L major viab: -2; Wee1 degr inh: 13*; Arbovirus inh: -4; Rad51 HR inh: 1; CHOP inhibitor: 36; PKD1 kinase inh: 5

How did Cn1c(=O)c(=O)n(C)c2cc([N+](=O)[O-])c([N+](=O)[O-])cc21 do in these assays?
L major viab: 80*; Wee1 degr inh: -1; Arbovirus inh: -22; Rad51 HR inh: 4; CHOP inhibitor: -39; PKD1 kinase inh: 4

How did COc1ccc(S(=O)(=O)N(CC(=O)N2CCN(c3ccccc3OC)CC2)c2ccccc2)cc1 do in these assays?
L major viab: 91*; Wee1 degr inh: 3; Arbovirus inh: -8; CHOP inhibitor: 23; PKD1 kinase inh: -9

Results for CSc1nsc(/C=C/Nc2ccc(C)cc2)c1C#N ?
L major viab: 5; Wee1 degr inh: 1; Arbovirus inh: 2; Rad51 HR inh: -31; CHOP inhibitor: -1; PKD1 kinase inh: 3

How did Cc1ccccc1Nc1c(-c2ccccn2)nc2ccccn12 do in these assays?
L major viab: 100*; Wee1 degr inh: 1; Arbovirus inh: -29; Rad51 HR inh: -1; CHOP inhibitor: 69; PKD1 kinase inh: 5

How did O=C(CSc1nnc(Cc2ccccc2)n1-c1cccc(Cl)c1)NNC(=O)Cc1ccccc1 do in these assays?
L major viab: 15; Wee1 degr inh: 0; Arbovirus inh: -4; CHOP inhibitor: 9; PKD1 kinase inh: 0

Results for COc1ccccc1NC(=O)c1ccccc1C(=O)O ?
L major viab: -6; Wee1 degr inh: 0; Arbovirus inh: -5; Rad51 HR inh: -2; CHOP inhibitor: -29; PKD1 kinase inh: -2

How did COc1ccc(-c2csc(N(C)C(=O)c3cccs3)n2)cc1 do in these assays?
L major viab: -10; Wee1 degr inh: -4; Arbovirus inh: 1; Rad51 HR inh: 6; CHOP inhibitor: -5; PKD1 kinase inh: -3

How did COC(=O)C1=CN(Cc2cccs2)C=C(C(=O)OC)C1c1ccc(OC)cc1OC do in these assays?
L major viab: 98*; Wee1 degr inh: 3; Arbovirus inh: -5; Rad51 HR inh: 5; CHOP inhibitor: 2; PKD1 kinase inh: -2
